Test results reported in ChEMBL document CHEMBL1140883, “Synthesis and antitumor activity of novel amsacrine analogs: the critical role of the acridine moiety in determining their biological activity” (Bioorg Med Chem, 2009).
Calls of active or inactive are those of the source. The rule behind the calls is not given here.

Assays:
[1] = test system: Salmonidae; test: Binding affinity to salmon testes DNA assessed as negative dichroic signal by linear dichroism experiment
Method in brief: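 Flow linear dichroism on salmon testes DNA at 1.5 × 10^-3 M in ETN buffer (10 mM Tris, 10 mM NaCl, 1 mM EDTA, pH 7). DNA orientation by shear gradient at 500–700 rpm. Spectra recorded at 25 °C at [drug]/[DNA] ratios of 0, 0.02, 0.04 and 0.08, each spectrum accumulated four times. DNA concentration from ε260 6600 M^-1 cm^-1.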

[2] = test system: HL-60; test: Cytotoxicity against human HL60 cells after 72 hrs by MTT assay; assay type: functional, cell-based; conditions: HL-60, 72 h
Method in brief: (§1)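 Cells kept in log phase at 37 °C, 5% CO2, in RPMI-1640 with 10% foetal calf serum. Seeded at 3–8 × 10^4 mL^-1 according to growth rate. Treated 72 h with increasing drug concentrations, final solvent 0.5%. MTT read-out as absorbance at 540 nm, expressed as % of untreated control. IC50 taken from dose–survival curves.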

[3] = test system: A549; test: Cytotoxicity against human A549 cells after 72 hrs by MTT assay; assay type: functional, cell-based; conditions: A549, 72 h
Method in brief: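 A549 cells kept in log phase at 37 °C, 5% CO2, in F-12 Ham's with 15% foetal calf serum, penicillin 50 units mL^-1 and streptomycin. Seeded at 3–8 × 10^4 mL^-1, then treated 72 h with increasing concentrations, final solvent 0.5%. MTT absorbance at 540 nm as % of untreated control. IC50 taken from dose–survival curves.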

[4] = test system: MCF7; test: Cytotoxicity against human MCF7 cells after 72 hrs by MTT assay; assay type: functional, cell-based; conditions: MCF7, 72 h; method in brief: as §1
[5] = test system: A-431; test: Cytotoxicity against human A431 cells after 72 hrs by MTT assay; assay type: functional, cell-based; conditions: A-431, 72 h; method in brief: as §1
[6] = test system: 2008; test: Cytotoxicity against human 2008 cells after 72 hrs by MTT assay; assay type: functional, cell-based; conditions: Homo sapiens, 2008, 72 h; method in brief: as §1

Row | Activity [1] | SMILES | IC50 [2] [µM] | IC50 [3] [µM] | IC50 [4] [µM] | IC50 [5] [µM] | IC50 [6] [µM]
1 | Active | COc1cc(NS(C)(=O)=O)ccc1Nc1c2ccccc2nc2ccccc12 [AMSACRINE] | 1.15 | 3.52 | 5.13 | 5.89 | 4.31
2 |  | O=c1ccc2c(Cl)c3ccccc3nc2o1 | 39.5 | 62.9 | > 100 | 54.3 | 52.6
3 |  | COc1cc(NS(C)(=O)=O)ccc1Nc1c2ccc(=O)oc2nc2c(OC)cccc12 | > 100 | 81.5 | > 100 | > 100 | > 100
4 |  | COc1ccc2c(Cl)c3ccc(=O)oc3nc2c1 | 60.3 | 53.4 | 50.1 | > 100 | > 100
5 |  | COc1cccc2c(Nc3ccc(NS(C)(=O)=O)cc3)c3ccc(=O)oc3nc12 | > 100 | > 100 | > 100 | > 100 | > 100
6 |  | COc1ccc2nc3oc(=O)ccc3c(Nc3ccc(NS(C)(=O)=O)cc3OC)c2c1 | 95.2 | > 100 | > 100 | 85.7 | > 100
7 |  | COc1ccc2nc3oc(=O)ccc3c(Nc3ccc(NS(C)(=O)=O)cc3)c2c1 | 47.3 | > 100 | 60.6 | 55.6 | 68.2
8 |  | COc1ccc2c(Nc3ccc(NS(C)(=O)=O)cc3)c3ccc(=O)oc3nc2c1 | > 100 | > 100 | > 100 | 92.7 | > 100
9 |  | CS(=O)(=O)Nc1ccc(Nc2c3ccccc3nc3oc(=O)ccc23)cc1 | 92.1 | > 100 | > 100 | 94.1 | > 100
10 |  | COc1cccc2c(Cl)c3ccc(=O)oc3nc12 | 37.1 | 75.4 | 54.1 | 55.3 | 60.6
11 |  | COc1cc(NS(C)(=O)=O)ccc1Nc1c2ccccc2nc2oc(=O)ccc12 | > 100 | > 100 | > 100 | > 100 | > 100
12 |  | COc1ccc2nc3oc(=O)ccc3c(Cl)c2c1 | > 100 | > 100 | > 100 | 97 | > 100
